Data on 1 molecule can be found in ChEMBL document CHEMBL4622914, “Development of a bioavailable boron-containing PI-103 Bioisostere, PI-103BE” (Bioorg Med Chem Lett, 2020).

In general, pIC50 refers to the negative decadic logarithm of the IC50, by convention in mol/L. One may read the Cmax as the peak of the concentration-time curve. By AUC is commonly meant concentration integrated over time.

Structures are written as SMILES. pIC50: −log10 of the molar value.

In one data set the test system is A549. The experiment in a line: Antiproliferative activity against human A549 cells assessed as reduction in cell viability incubated for 4 days by coulter counter method. The format is functional, cell-based. The note with it: A549, 96 h. In outline:
(§1)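 Cancer cells were seeded at 50,000 per well in DMEM with 5% FBS. They were exposed to six compound doses for 4 days, with DMSO as vehicle control and a reference inhibitor as positive control. Cells were counted by Coulter counter. Survival ratio is treated cell number over vehicle cell number. IC50 was taken from dose–response curves. Triplicate experiments.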

In a further data set the test system is HeLa. The experiment in a line: Antiproliferative activity against human HeLa cells assessed as reduction in cell viability incubated for 4 days by coulter counter method. Type of data set: functional, cell-based. The note with it: 96 h. In outline:
as §1

Data set [1] is described as follows: Stability of compound in cell culture medium assessed as compound hydrolysis measured after 3 hrs. The format is physicochemical.
Data set [2] is described as follows: Stability of compound in cell culture medium assessed as compound hydrolysis measured after 24 hrs. The format is physicochemical.
Data set [3] can be described thus: Drug concentration in ovariectomized nu/nu mouse plasma assessed 3-(4-morpholinopyrido [3',2':4,5] furo [3,2-d] pyrimidin-2-yl)phenol at 10 mg/kg, ip measured after 0.5 hrs by UHPLC-MS analysis. The note with it: in vivo. The format is ADME, organism-based.
Data set [4] can be described thus: Drug concentration in ovariectomized nu/nu mouse plasma assessed 3-(4-morpholinopyrido [3',2':4,5] furo [3,2-d] pyrimidin-2-yl)phenol at 10 mg/kg, ip measured after 3 hrs by UHPLC-MS analysis. The format is ADME, organism-based. The note with it: in vivo.
A short description of data set [5]: Cmax in ovariectomized nu/nu mouse assessed 3-(4-morpholinopyrido [3',2':4,5] furo [3,2-d] pyrimidin-2-yl)phenol at 10 mg/kg, ip measured upto 24 hrs by UHPLC-MS analysis. The format is ADME, organism-based. The arrangement: dose 10 mg/kg, route intraperitoneal. The conditions noted are these: in vivo.
Data set [6] is described as follows: AUC in ovariectomized nu/nu mouse assessed 3-(4-morpholinopyrido [3',2':4,5] furo [3,2-d] pyrimidin-2-yl)phenol at 10 mg/kg, ip measured upto 24 hrs by UHPLC-MS analysis. The format is ADME, organism-based. The arrangement: time < 24 hr, dose 10 mg/kg, route intraperitoneal. The conditions noted are these: in vivo.
Data set [7] in a line: Drug concentration in ovariectomized nu/nu mouse plasma assessed 3-(4-morpholinopyrido [3',2':4,5] furo [3,2-d] pyrimidin-2-yl)phenol at 10 mg/kg, po measured after 3 hrs by UHPLC-MS analysis. Type of data set: ADME, organism-based. The note with it: in vivo. In outline: (§2)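 Female ovariectomized Nu/Nu mice, 4–6 weeks old, n = 5 per group. Single 10 mg/kg oral gavage in 5% DMSO/40% PEG 400/55% saline. Orbital-sinus blood was taken at 0.5, 1, 3, 8 and 24 h, one sampling per group, into EDTA. Plasma was spun at 4 °C and stored at −80 °C. The prodrug's boronic acid metabolite and phenol were quantified by C18 UHPLC–TSQ MS/MS with an acetonitrile/water 0.05% formic acid gradient.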

Data set [8] in a line: Half life in ovariectomized nu/nu mouse assessed 3-(4-morpholinopyrido [3',2':4,5] furo [3,2-d] pyrimidin-2-yl)phenol at 10 mg/kg, po measured upto 24 hrs by UHPLC-MS analysis. The note with it: in vivo. The format is ADME, organism-based. In outline: as §2
The nature of data set [9]: AUC (0 to 24 hrs) in ovariectomized nu/nu mouse assessed 3-(4-morpholinopyrido [3',2':4,5] furo [3,2-d] pyrimidin-2-yl)phenol at 10 mg/kg, po measured upto 24 hrs by UHPLC-MS analysis. Type of data set: ADME, organism-based. Also on record: dose 10 mg/kg, time < 24 hr, route oral. The note with it: in vivo. In outline: as §2
A short description of data set [10]: Drug concentration in ovariectomized nu/nu mouse plasma assessed (3-(4-morpholinopyrido [3',2':4,5] furo [3,2-d] pyrimidin-2-yl)phenyl)boronic acid at 10 mg/kg, ip measured after 0.5 hrs by UHPLC-MS analysis. The format is ADME, organism-based. The note with it: in vivo.
Data set [11] is described as follows: Drug concentration in ovariectomized nu/nu mouse plasma assessed (3-(4-morpholinopyrido [3',2':4,5] furo [3,2-d] pyrimidin-2-yl)phenyl)boronic acid at 10 mg/kg, ip measured after 8 hrs by UHPLC-MS analysis. Type of data set: ADME, organism-based. The conditions noted are these: in vivo.
The nature of data set [12]: Cmax in ovariectomized nu/nu mouse assessed (3-(4-morpholinopyrido [3',2':4,5] furo [3,2-d] pyrimidin-2-yl)phenyl)boronic acid at 10 mg/kg, ip measured upto 24 hrs by UHPLC-MS analysis. The format is ADME, organism-based. The arrangement: dose 10 mg/kg, route intraperitoneal. The note with it: in vivo.
The nature of data set [13]: Drug concentration in ovariectomized nu/nu mouse plasma assessed (3-(4-morpholinopyrido [3',2':4,5] furo [3,2-d] pyrimidin-2-yl)phenyl)boronic acid at 10 mg/kg, po measured after 0.5 hrs by UHPLC-MS analysis. The format is ADME, organism-based. The note with it: in vivo. In outline: as §2
Data set [14] is described as follows: Drug concentration in ovariectomized nu/nu mouse plasma assessed (3-(4-morpholinopyrido [3',2':4,5] furo [3,2-d] pyrimidin-2-yl)phenyl)boronic acid at 10 mg/kg, po measured after 1 hr by UHPLC-MS analysis. Type of data set: ADME, organism-based. The conditions noted are these: in vivo. In outline:
as §2

Data set [15] is described as follows: Drug concentration in ovariectomized nu/nu mouse plasma assessed (3-(4-morpholinopyrido [3',2':4,5] furo [3,2-d] pyrimidin-2-yl)phenyl)boronic acid at 10 mg/kg, po measured after 24 hrs by UHPLC-MS analysis. Type of data set: ADME, organism-based. The note with it: in vivo. In outline: as §2
Data set [16] in a line: Cmax in ovariectomized nu/nu mouse assessed (3-(4-morpholinopyrido [3',2':4,5] furo [3,2-d] pyrimidin-2-yl)phenyl)boronic acid at 10 mg/kg, po measured upto 24 hrs by UHPLC-MS analysis. The arrangement: dose 10 mg/kg, route oral. The note with it: in vivo. Type of data set: ADME, organism-based. A digest of the protocol: as §2

As for `CC1(C)OB(c2cccc(-c3nc(N4CCOCC4)c4oc5ncccc5c4n3)c2)OC1(C)C`, the pIC50 is 6.24 in the data set with A549 and 5.42 in the data set with HeLa. Also, the Drug degradation in [1] and in [2] was 0 µM throughout. Further, the Cp in data set [3] is 14.9 ng/mL; in data set [4], 1.3 ng/mL; in data set [7] it was 6.5 ng/mL; in data set [10] it was 30.6 ng/mL; in [11], 17.2 ng/mL; in data set [13], 402.8 ng/mL. Moreover, the figures for the Cp in data set [14] and in data set [15] were 709.2 ng/mL and 106.4 ng/mL, respectively. Also, the Cmax in [5] was 14.9 ng/mL; in data set [12], 44.5 ng/mL; in data set [16] it was 709.2 ng/mL. In addition, the AUC came out at 32.3 ng·h/mL in [6] and 88.2 ng·h/mL in data set [9]. This molecule returned a t1/2 in data set [8] of 6.5 h.
